Screening data from PubChem BioAssay.
Compounds with a hit are over-represented: about 9.2% of the library has one in this group of screens.
Autophagy mod = alters autophagy in cells | AID 463193 | calls only at 10 µM (by protocol) | actives 0.98% (n = 190,000) | MEF GFP-LC3 puncta imaging; test concentration mostly 10 µM;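 active = percentage of spot-positive cells more than 3 SD above its plate mean, without a fluorescence outlier flag or 80% toxicity; inconclusive = no clear call, values can overlap the other calls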
HCT116 PTEN-null = suppresses growth of cells with PTEN deletion | AID 827 | viability, % at 10 µM | HCT116 PTEN-null viability, CellTiter-Glo, 60 h; hits give low values | actives 1.2% (n = 140,000);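 active = viability at or below a set limit, 4 SD under the median of all tested compounds, cut at about 3.7% in these data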;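 note: PTEN knockout HCT116 line with beta catenin targeted HCT116 as companion control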
Dynein transport = dynein cargo transport inhibition | 3617.4 mouse cells, GR-EGFP nuclear translocation imaging; test concentration mostly 20 µM; stimulated with dexamethasone, 1 µM; hits give low values | z-score, hits read low | actives 0.47% (n = 220,000) | AID 1381;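 active = plate z-score of nuclear minus cytoplasmic receptor signal below a set negative limit, without overly bright fluorescence or cell loss, cut at about -3.5 in these data, passing the limit was not always enough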;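 note: z-score of nuclear minus cytoplasmic ring GR-EGFP intensity difference per well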
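Also added – dexamethasone, 1.0 µM final · Buffer or medium – tet-free, stripped-serum medium · Schedule – induction 48 h, compound 1 h, agonist 30 min · Detection – formaldehyde fixation, Hoechst nuclear stain, 10x automated fluorescence imaging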
HCT116 bCat-KO = beta-catenin-lacking colon tumor cell growth suppression | HCT116 beta-catenin knockout viability, CellTiter-Glo, 60 h; hits give low values | viability, % at 10 µM | actives 1.5% (n = 140,000);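 active = viability at or under a set limit, the compound median less 4 SD, cut at about 6% in these data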
L major viab = reduces viability of Leishmania major promastigotes; AID 1063; inhibition, % at 10 µM; actives 9% (n = 200,000); resazurin fluorescence viability; in the data active = inhibition above about 50%;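 note: promastigotes grown with compound for 44 hours at 28 °C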
Large screens that a line does not name were inactive.

Cc1c(C(=O)OC(C)CCN(C)C)oc2ccccc12 (stereo not drawn)	L major viab 85
COC(=O)c1ccc(N(C(=O)CNC(=O)c2ccco2)C(C(=O)NC2CCCC2)c2ccco2)cc1 (stereo not drawn)	none
COc1cc(NC(=O)c2ccc(F)cc2)c(OC)cc1NC(=O)CN1CCOCC1	Autophagy mod active (no result: HCT116 PTEN-null, HCT116 bCat-KO)
COc1cc(-c2ccc(NC(=O)CN3CCC(C)CC3)c(OC)c2)ccc1NC(=O)CN1CCC(C)CC1	Autophagy mod active
CC(C)N1CCc2c(sc(NC(=O)c3ccc(S(=O)(=O)N4CCOCC4)cc3)c2C#N)C1	none
COc1cccc(N=C(N)N)c1	none (no result: HCT116 PTEN-null, HCT116 bCat-KO)
O=C(CCc1ccccc1)N1CCN(c2ccccn2)CC1	L major viab 52
OCCN1CCN(CC#CCn2c3ccccc3c3ccccc32)CC1	L major viab 63.6
COc1ccc(-n2nc([N+](=O)[O-])c(=NCCc3ccc(Cl)cc3)n2O)cc1	none
O=C(CN1CCOCC1)NN=C1CCCCCCCCCCC1	L major viab 52
O=C(/C=C/c1ccc(Cl)cc1)NCc1ccco1	L major viab 51.0
O=C(COc1ncnc2sccc12)Nc1ccc(F)cc1F	none (no result: HCT116 PTEN-null, HCT116 bCat-KO)
CCOC(=O)c1ccc(NC(=O)CN2C(=O)CNC2=O)cc1	L major viab 96.2
CC(NC(=O)Nc1ccc([N+](=O)[O-])cc1)C(c1cccs1)N1CCCC1 (stereo not drawn)	none
COc1ccc(C2c3[nH]c4ccccc4c3CCN2Cc2cccn2-c2ncccn2)cc1C (stereo not drawn)	Autophagy mod active, L major viab 70.7 (no result: HCT116 PTEN-null, HCT116 bCat-KO)
Cc1cc(/C=N/NC(N)=S)c(C)n1-c1ccc(Br)cc1	L major viab 99.5 (no result: HCT116 PTEN-null, HCT116 bCat-KO)
CCOC(=O)N1CCC(Nc2cccc(SC)c2)CC1	L major viab 96.5
CN(C)CCCNc1nc2sc3c(c2c(=O)n1CCc1ccccc1)CCCCC3	none (no result: Autophagy mod, HCT116 PTEN-null, HCT116 bCat-KO, L major viab)
COc1cccc(CNC23CC4CC(CC(C4)C2)C3)c1OCc1ccccc1	Autophagy mod active, L major viab 92 (no result: HCT116 PTEN-null, HCT116 bCat-KO)
CCCN(CCC)c1cc(Cl)nc(N)n1	none (no result: HCT116 PTEN-null, HCT116 bCat-KO)
COc1ccc(-c2cn3cccnc3n2)cc1F	L major viab 80
Cc1cccc(C(C)(C)C)c1OCCn1ccnc1	L major viab 98.5
O=C(Nc1ccc(N2CCN(C(=O)c3ccco3)CC2)c(Cl)c1)c1cc2ccccc2o1	HCT116 PTEN-null 3.2, HCT116 bCat-KO 2.8, L major viab 96
COc1ccc(C=O)cc1OC(=O)C1(C)Cc2ccccc2C(=O)O1 (stereo not drawn)	none (no result: HCT116 PTEN-null, HCT116 bCat-KO)
CCN1CCCC1CNS(=O)(=O)c1ccc(Cl)c(C(F)(F)F)c1 (stereo not drawn)	L major viab 81 (no result: HCT116 PTEN-null, HCT116 bCat-KO)
COc1cccc(-c2csc(N3CCN(C(=S)Nc4ccc(Cl)cc4)CC3)n2)c1	L major viab 78.6
CCOC(=O)C1(Cc2ccccc2)CCN(Cc2csc(C(C)=O)c2)CC1	L major viab 85.7 (no result: HCT116 PTEN-null, HCT116 bCat-KO)
COC(=O)c1ccc(CN2CCN(Cc3ccc(F)cc3)C(CCO)C2)cc1 (stereo not drawn)	L major viab 59 (no result: HCT116 PTEN-null, HCT116 bCat-KO)
Cn1cccc1C(=O)OCC(=O)NC(=O)NC1CCCCC1	none (no result: HCT116 PTEN-null, HCT116 bCat-KO)
COc1ccccc1NC(=O)Cn1c(CCC(=O)O)ccc1-c1ccc(C)cc1	none (no result: HCT116 PTEN-null, HCT116 bCat-KO)
COCCNC(=O)/C(C#N)=C/C(C)=C/c1ccccc1	L major viab 74
CCOC(=O)c1cc(C(=O)c2ccccc2O)cn2c(=O)c3c(C)c(C)sc3nc12	none (no result: HCT116 PTEN-null, HCT116 bCat-KO)
O=C(CSc1nc2ccccc2[nH]1)c1ccc(Cl)s1	L major viab 80
C=CCSc1nc(C)cc2c1C(=O)OC2	none (no result: HCT116 PTEN-null, HCT116 bCat-KO)
Cc1ccc(NC(=S)N2CCN(C)CC2)c(C)c1	none
CCOc1ccc(S(=O)(=O)N(CC)CC)cc1NS(=O)(=O)c1ccc(F)c(F)c1F	L major viab 60.0
CCN1/C(=C2\OC(=S)N(C)C2=O)Sc2ccccc21	Autophagy mod active
CCCn1c(N)c(C(=O)COc2ccc(Br)cc2F)c(=O)n(C)c1=O	none (no result: HCT116 PTEN-null, HCT116 bCat-KO)
O=c1c2c3c(sc2ncn1/N=C/c1ccc([N+](=O)[O-])o1)CCCC3	L major viab 96.0
CCOc1ccccc1-c1nc(-c2cc3ccc(C)cc3[nH]c2=O)no1	L major viab 69
CO/N=C/CC(=O)c1cnc(-c2ccccc2)s1	none (no result: HCT116 PTEN-null, HCT116 bCat-KO)
Cc1ccc2nc(NC(=O)c3cccs3)sc2c1	none
CCOc1cc(/C=C/C(=O)O)ccc1OCCO	none (no result: HCT116 PTEN-null, HCT116 bCat-KO)
COc1cccc(Oc2cn[nH]c2-c2ccc(O)cc2O)c1	L major viab 75
Fc1cccc(CN2CCCCCCC2)c1	none
COc1ccc(-n2nc([N+](=O)[O-])c(=NCc3cccnc3)n2O)cc1	L major viab 82
COc1ccccc1OCCC(=O)Nc1nc(C)cs1	none (no result: Autophagy mod, HCT116 PTEN-null, HCT116 bCat-KO, L major viab)
Cc1ccc2nsnc2c1S(=O)(=O)N1CCOCC1	none
CCN(CC)C(c1ccc(F)cc1)c1nnnn1C1CCCCC1 (stereo not drawn)	none
COc1ccc(-n2nc([N+](=O)[O-])c(=NCc3ccco3)n2O)cc1	none (no result: HCT116 PTEN-null, HCT116 bCat-KO)
O=C(CCCN1C(=O)c2ccccc2C1=O)Nc1nncs1	none
C#CCN1C(=O)S/C(=C/C=C/c2ccc(N(C)C)cc2)C1=O	Autophagy mod active, L major viab 88
CCN1CCN(Cc2cccc(Oc3ccccc3)c2)CC1	L major viab 97.4
O=C(CNC(=O)c1cccs1)NCCN1CCC(Cc2ccccc2)CC1	none
CCOC(=O)c1cnc2ccc(OCC)cc2c1NCCN1CCOCC1	L major viab 55 (no result: HCT116 PTEN-null, HCT116 bCat-KO)
COc1ccc(Nc2nnc(SCC3CCCCO3)s2)cc1 (stereo not drawn)	none (no result: HCT116 PTEN-null, HCT116 bCat-KO)
CCn1cc(C(=O)NCc2ccccc2)c(=O)c2cc(F)c(N3CCN(C(=O)c4ccco4)CC3)cc21	L major viab 95.4
CCC(C)(C)n1nnnc1C(c1ccncc1)N1CCN(c2cccc(OC)c2)CC1 (stereo not drawn)	L major viab 53.8
O=C(Nc1nnc(SCc2ccc(F)cc2)s1)c1cccnc1Cl	none (no result: HCT116 PTEN-null, HCT116 bCat-KO)
Cc1ccc2oc(=O)cc(CN3CCN(C/C=C/c4ccccc4)CC3)c2c1	none (no result: Autophagy mod, HCT116 PTEN-null, HCT116 bCat-KO, L major viab)
CCC(C)(C(=O)NC1CCCC1)N(C(=O)CNC(=O)c1ccccc1)c1c(C)n(C)n(-c2ccccc2)c1=O (stereo not drawn)	none (no result: HCT116 PTEN-null, HCT116 bCat-KO)
COc1ccc2nc(NC(=O)CSc3nc4cccnc4n3C)sc2c1	none
C/C(=N/NC(=O)CN1CCN(S(=O)(=O)c2ccc(C)cc2)CC1)c1cccc(O)c1	none (no result: Autophagy mod, HCT116 PTEN-null, HCT116 bCat-KO, L major viab)
Cc1ccc(Nc2nc(N)nc(CN3CCCCCC3)n2)c(C)c1	none
CC1(C)C2CCC1(CS(=O)(=O)N1CCC(C(=O)O)CC1)C(=O)C2 (stereo not drawn)	none (no result: Autophagy mod, HCT116 PTEN-null, HCT116 bCat-KO, L major viab)
